In ChEMBL document CHEMBL1140077, “Lipid-lowering (hetero)aromatic tetrahydro-1,4-oxazine derivatives with antioxidant and squalene synthase inhibitory activity” (J Med Chem, 2008):

What was measured:
[1] = tested on: Rattus norvegicus; assay: Decrease in total cholesterol level in Fischer 344 rat plasma at 56 umol/kg, ip after 24 hrs; format: functional; design: scale not given: the % may be the effect or the level left
How it was run: (§1)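 Male Fischer-344 rats (180-220 g) made hyperlipidemic with Triton WR 1339 (200 mg/kg ip, aqueous); 1 h later compound (56 µmol/kg) in saline or saline alone given ip. Aortic blood taken at 24 h; plasma total cholesterol, LDL-C and triglycerides measured with kits in duplicate; mean of 8-10 rats per compound.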

[2] = target: T1, Squalene synthase (Rattus norvegicus, UniProt Q02769); assay: Inhibition of squalene synthase in rat liver microsome measured by conversion of [3H]FPP to squalene; format: microsomes
T1 sequence (Q02769 whole entry): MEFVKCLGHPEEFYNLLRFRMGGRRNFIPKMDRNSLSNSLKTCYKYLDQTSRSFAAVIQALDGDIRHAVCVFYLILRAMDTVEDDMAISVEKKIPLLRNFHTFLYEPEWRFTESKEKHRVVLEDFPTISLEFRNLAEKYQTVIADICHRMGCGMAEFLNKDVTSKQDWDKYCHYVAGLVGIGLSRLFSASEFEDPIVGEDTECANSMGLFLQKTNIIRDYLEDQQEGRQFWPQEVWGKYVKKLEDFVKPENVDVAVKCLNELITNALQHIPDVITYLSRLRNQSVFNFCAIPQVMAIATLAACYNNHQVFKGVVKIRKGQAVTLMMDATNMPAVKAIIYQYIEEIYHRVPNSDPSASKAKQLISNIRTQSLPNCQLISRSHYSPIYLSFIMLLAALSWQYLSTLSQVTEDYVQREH
How it was run: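 Rat liver microsomes (18 µg protein/mL) in 50 mM phosphate pH 7.4 with 10 mM MgCl2, 0.5 mM NADPH, compound in ethanol; preincubated 10 min 37 °C, started with [3H]FPP (0.5 µM), 10 min 37 °C. Stopped with ethanolic KOH, 65 °C 30 min, petroleum ether extract counted by scintillation; triplicates, IC50 from mean.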

[3] = tested on: Rattus norvegicus; assay: Decrease in triglyceride level in Fischer 344 rat plasma at 56 umol/kg, ip after 24 hrs; format: functional; design: scale not given: the % may be the effect or the level left; how it was run: as §1
[4] = tested on: Liver microsomes; assay: Inhibition of lipid peroxidation in heat-inactivated rat liver microsomes after 45 mins; format: functional, Microsome
How it was run: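 Heat-inactivated liver microsomes from untreated rats (2.5 mg protein/mL) with 0.2 mM ascorbate in Tris-HCl/KCl (50/150 mM, pH 7.4), compound 10 µM-1 mM in DMSO; started with FeSO4 (10 µM), 37 °C 45 min. TBAR read at 535 vs 600 nm; duplicates; IC50 as mean concentration giving 50% inhibition of peroxidation.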

[5] = tested on: Rattus norvegicus; assay: Decrease in LDL-cholesterol level in Fischer 344 rat plasma at 56 umol/kg, ip after 24 hrs; format: functional; design: scale not given: the % may be the effect or the level left; how it was run: as §1

IC50 [2] [µM] | IC50 [4] [µM] | Compound | Activity [1] [%] | Activity [3] [%] | Activity [5] [%]
4 | 200 | CN1CC(O)(c2ccc(-c3ccc(Br)cc3)cc2)OC2CCCCC21 (stereo not given) | 23 | 7 | 53
23 | 330 | CN1CCOC(O)(c2ccc(-c3ccc(F)cc3)cc2)C1 (stereo not given) | 23 | 18 | 36
7 | 174 | OC1(c2ccc(-c3cccs3)cc2)CN2CCCCC2CO1 (stereo not given) | 43 | 29 | 46
5 | 87 | CN1CCOC(O)(c2ccc(-c3cccs3)cc2)C1 (stereo not given) | 48 | 38 | 61
5 | 187 | OC1(c2ccc(-c3nc4ccccc4s3)cc2)CN2CCCCC2CO1 (stereo not given) | 55 | 46 | 41
10 | 162 | OC1(c2ccc(-c3ccc(F)cc3)cc2)CN2CCCCC2CO1 (stereo not given) | 27 | 95 | 11
3 | 139 | OC1(c2ccc(-c3ccc(Br)cc3)cc2)CN2CCCCC2CO1 (stereo not given) | 17 | 17 | 6
7 | 164 | OC1(c2ccc(-c3ccc(Br)s3)cc2)CN2CCCCC2CO1 (stereo not given) | 36 | 37 | 35
15 | 178 | OC1(c2ccc(-c3ccc(Cl)cc3)cc2)CN2CCCCC2CO1 (stereo not given) | 44 | 52 | 35
9 | 180 | CN1CC(O)(c2ccc(-c3ccc(Cl)cc3)cc2)OC2CCCCC21 (stereo not given) | 11 | 41 | 29
6 | 220 | CN1CCOC(O)(c2ccc(-c3ccc(Br)cc3)cc2)C1 (stereo not given) | 47 | 51 | 36
10 | 390 | OC1(c2ccc(-c3ccccc3F)cc2)CN2CCCCC2CO1 (stereo not given) | 5 | 15 | 11
36 | 450 | CN1CC(O)(c2ccc(-c3ccccc3)cc2)OC2CCCCC21 (stereo not given) | 54 | 49 | 51
2 | 113 | CN1CCOC(O)(c2ccc(-c3nc4ccccc4s3)cc2)C1 (stereo not given) | 46 | 44 | 53
6 | 202 | CN1CC(O)(c2ccc(-c3nc4ccccc4s3)cc2)OC2CCCCC21 (stereo not given) | 0 | 0 | 24
13 | 51 | CN1CCOC(O)(c2ccc(-c3ccc(Br)s3)cc2)C1 (stereo not given) | 43 | 35 | 26

Compound | IC50 [2] [µM] | IC50 [4] [µM] | Activity [1] [%] | Activity [3] [%] | Activity [5] [%]
CN1CC(O)(c2ccc(-c3cccs3)cc2)OC2CCCCC21 (stereo not given) | 10 | 20 | 45 | 47 | 46
CN1CC(O)(c2ccc(-c3ccccc3F)cc2)OC2CCCCC21 (stereo not given) | 42 | 490 | 18 | 25 | 47
CN1CC(O)(c2ccc(-c3ccc(F)cc3)cc2)OC2CCCCC21 (stereo not given) | 28 | 420 | 41 | 94 | 33
CN1CCOC(O)(c2ccc(-c3ccc(Cl)cc3)cc2)C1 (stereo not given) | 9 | 111 | 63 | 70 | 57
CN1CC(O)(c2ccc(-c3ccc(Br)s3)cc2)OC2CCCCC21 (stereo not given) | 1 | 160 | 35 | 26 | 45
CN1CCOC(O)(c2ccc(-c3ccccc3F)cc2)C1 (stereo not given) | 40 | 182 | 67 | 64 | 82
